Laboratory results: ChEMBL document CHEMBL5260797, “N-(1-Benzyl-3,5-dimethyl-1H-pyrazol-4-yl)benzamides: Antiproliferative Activity and Effects on mTORC1 and Autophagy” (ACS Med Chem Lett, 2017)

System: MIA PaCa-2
Assay: Antiproliferative activity against human MIA PaCa-2 cells assessed as cell viability measured after 72 hrs by MTT assay
Type: functional, cell-based
Settings: MIA PaCa-2, 72 h
Summary of the method: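 MIA PaCa-2 pancreatic cancer cells; EC50 values determined in triplicate.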

SMILES | EC50
Cc1nn(Cc2cccc(C(=O)N(C)C)c2)c(C)c1NC(=O)c1ccc(COc2ccccc2)cc1 | 6.4 µM
CCN(CC)CCCC(C)Nc1ccnc2cc(Cl)ccc12 (centres undefined) [CHLOROQUINE] | 14 µM
Cc1nn(Cc2cccc(C(=O)Nc3ccccc3)c2)c(C)c1NC(=O)c1ccc(COc2ccccc2)cc1 | 6.4 µM
CNC(=O)c1cccc(Cn2nc(C)c(NC(=O)c3ccc(COc4cccc(OC)c4)cc3)c2C)c1 | 6.2 µM
Cc1nn(Cc2cccc(C(=O)NC(C)C)c2)c(C)c1NC(=O)c1ccc(COc2ccccc2)cc1 | 8.9 µM
CNC(=O)c1cccc(Cn2nc(C)c(NC(=O)c3ccc(COc4ccccc4C(F)(F)F)cc3)c2C)c1 | 10 µM
Cc1nn(Cc2ccc(C(N)=O)cc2)c(C)c1NC(=O)c1ccc(COc2ccccc2)cc1 | > 100 µM
CNC(=O)c1cccc(Cn2nc(C)c(NC(=O)c3ccc(COc4ccccc4Cl)cc3)c2C)c1 | 6.3 µM
CNC(=O)c1cccc(Cn2nc(C)c(NC(=O)c3ccc(COc4cccc(Cl)c4)cc3)c2C)c1 | 5.9 µM
CNC(=O)c1cccc(Cn2nc(C)c(NC(=O)c3ccc(COc4cccc(C(F)(F)F)c4)cc3)c2C)c1 | 2.3 µM
CNC(=O)c1cccc(Cn2nc(C)c(NC(=O)c3ccc(COc4cccc(C)c4)cc3)c2C)c1 | 6.2 µM
CNC(=O)c1cccc(Cn2nc(C)c(NC(=O)c3ccc(COc4ccc(C)cc4)cc3)c2C)c1 | 2.6 µM
Nc1ccn([C@@H]2O[C@H](CO)[C@@H](O)C2(F)F)c(=O)n1 [GEMCITABINE] | 0.0015 µM
Cn1cnc(N)c2ncnc1-2 [3-METHYLADENINE] | > 100 µM
